Laboratory results: PMC7286531 (Organic & biomolecular chemistry, 2020)

Legend:
[1] = tested on: STAT3 phosphorylated on tyrosine 705 (pSTAT3); experiment: G-CSF-induced intracellular STAT3 phosphorylation assay in AML cell lines; format: cell-based, human; conditions: Kasumi-1 / Kasumi cells
Summary of the method: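 Kasumi-1 human AML cells (also other AML lines) were exposed to a concentration series of test compound and stimulated with G-CSF to induce STAT3 phosphorylation. Cells were then lysed, and STAT3 phosphorylated on Tyr705 was quantified with a fluorescent anti-pSTAT3 antibody. IC50 was taken from the concentration series; mean ±SD, n = 3.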

[2] = Stability in aqueous buffer under air; format: physicochemical; conditions: C188–9: within 4 hours

Question: Which results are given for COc1ccc(S(=O)(=O)Nc2cc(-c3c(O)ccc4ccccc34)c(O)c3ccccc23)cc1 [C188–9]?
Answer: inhibition of G-CSF-induced STAT3 phosphorylation, result in words [1]: exceptionally resistant; stability in aqueous buffer in air, result in words [2]: Significant decomposition
